The source of these data is ChEMBL document CHEMBL4325899, “Synthesis and photocytotoxic activity of [1,2,3]triazolo[4,5-h][1,6]naphthyridines and [1,3]oxazolo[5,4-h][1,6]naphthyridines” (Eur J Med Chem, 2019).

Data set [1] relates to MCF7. As to the kind of experiment: Induction of apoptosis in human MCF7 cells assessed as necrotic cells at EC25 to EC75 after 4 hrs in presence of photoirradiation by Annexin V-FITC/propidium iodide staining-based flow cytometric analysis relative to control. The format is functional.
The test system of data set [2] is MCF7. As to the kind of experiment: Cell cycle arrest in human MCF7 cells assessed as accumulation of cells at G0/G1 phase at EC75 after 24 hrs under UV-irradiation by propidium iodide staining-based flow cytometric analysis (reference value: 44.2%). The data set is classed as functional.
Another data set concerns MCF-10A. The data set can be described thus: Phototoxicity against human MCF10A cells preincubated for 5 mins followed by compound washout and subsequent UV irradiation at 1.5 J/cm2 for 5 mins measured after 72 hrs by MTT assay. The format is cell-based. To be noted: light or radiation study. In short, it runs like this:
(§1)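 Compounds were diluted in DMSO (0.5% final), applied in triplicate for 5 min, then washed out with PBS. After medium removal, cells were irradiated on ice for 5 min at 365 nm (1.5 J/cm²) and then kept 72 h at 37 °C. Viability was read by MTT at 540 nm and expressed relative to 0.5% DMSO controls given the same treatment. EC50 is the concentration killing 50%, as the mean ± SD of at least three experiments.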

Data set [3] has as its system MCF7. The data set can be described thus: Cell cycle arrest in human MCF7 cells assessed as accumulation of cells at G0/G1 phase at EC50 after 24 hrs under UV-irradiation by propidium iodide staining-based flow cytometric analysis (reference value: 44.2%). The data set is classed as functional.
Data set [4] concerns MCF7. As to the kind of experiment: Cell cycle arrest in human MCF7 cells assessed as accumulation at S phase at EC25 after 24 hrs under UV-irradiation by propidium iodide staining-based flow cytometric analysis (reference value: 24.7%). The data set is classed as functional.
The nature of data set [5]: Selectivity index, ratio of EC50 for human MCF10A cells under UV irradiation at 1.5 J/cm2 to EC50 for human A375 cells under UV irradiation at 1.5 J/cm2. The format is toxicity. To be noted: MCF10A cells versus A375 cells, read-out: Ratio EC50. An outline of the steps:
(§2)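 SI is the EC50 under irradiation in non-tumor MCF10A cells divided by the EC50 under irradiation in the tumor line. Both were MTT read-outs 72 h after 1.5 J/cm² at 365 nm.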

For data set [6], the system named is MCF7. As to the kind of experiment: Induction of lysosomal activation in human MCF7 cells at 2 uM after 20 mins in presence of UV irradiation by Lysotracker Green DND 26 staining-based confocal microscopic analysis. The data set is classed as functional, cell-based. An outline of the steps: (§3)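 MCF7 cells (4x10⁵) on glass slides were loaded with LysoTracker Green DND-26 (175 nM) for 45 min in phenol-red-free, serum-free medium, before 2 µM compound with or without UV activation. Cells were fixed in 2% PFA 20 min or 2 h after UV and imaged confocally (ex 488 nm, em 500–530 nm). Controls were untreated cells with and without irradiation, and cells given PMA (400 nM).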

Data set [7] relates to MCF7. The data set can be described thus: Cell cycle arrest in human MCF7 cells assessed as accumulation of cells at G2/M phase at EC75 after 24 hrs under UV-irradiation by propidium iodide staining-based flow cytometric analysis (reference value: 26.3%). The data set is classed as functional.
Data set [8] has as its system MCF7. The data set can be described thus: Induction of lysosomal activation in human MCF7 cells assessed as late apoptotis at 2 uM after 2 hrs in presence of UV irradiation by Lysotracker Green DND 26 staining-based confocal microscopic analysis. The data set is classed as functional, cell-based. In short, it runs like this: as §3
A short description of data set [9]: Selectivity index, ratio of EC50 for human MCF10A cells under UV irradiation at 1.5 J/cm2 to EC50 for human MCF7 cells under UV irradiation at 1.5 J/cm2. The settings on record: MCF10A cells versus MCF7 cells, read-out: Ratio EC50. The format is toxicity. An outline of the steps: as §2
Data set [10] deals with MCF7. The data set can be described thus: Cell cycle arrest in human MCF7 cells assessed as accumulation of cells at subG1 phase at EC50 after 24 hrs under UV-irradiation by propidium iodide staining-based flow cytometric analysis (reference value: 4.8%). The format is functional.
The subject of data set [11] is MCF7. As to the kind of experiment: Cell cycle arrest in human MCF7 cells assessed as accumulation of cells at subG1 phase at EC75 after 24 hrs under UV-irradiation by propidium iodide staining-based flow cytometric analysis (reference value: 4.8%). The format is functional.
The next data set concerns A-375. The data set can be described thus: Phototoxicity index, ratio of CC50 for human A375 cells to EC50 for human A375 cells under UV irradiation at 1.5 J/cm2.
For data set [12], the system named is MCF7. The data set can be described thus: Phototoxicity against human MCF7 cells preincubated for 5 mins followed by compound washout and subsequent UV irradiation at 1.5 J/cm2 for 5 mins measured after 72 hrs by MTT assay. The data set is classed as functional, cell-based. To be noted: MCF7, light or radiation study. In short, it runs like this: as §1
The subject of data set [13] is MCF7. As to the kind of experiment: Induction of apoptosis in human MCF7 cells assessed as apoptotic cells at EC25 to EC75 after 4 hrs in presence of photoirradiation by Annexin V-FITC/propidium iodide staining-based flow cytometric analysis relative to control. The format is functional.
The test system of the next data set is HT-29. The data set can be described thus: Phototoxicity index, ratio of CC50 for human HT-29 cells to EC50 for human HT-29 cells under UV irradiation at 1.5 J/cm2.

pEC50: −log10 of the molar value. Active and inactive are the calls of the source. No cut-off for these calls is given here.

Regarding `COc1ccc(-c2nc3c(nc(C)c4ccc(-c5ccccc5)nc43)o2)cc1`, the Activity in the data set on MCF7 [1] was found to be 10%; in the data set with MCF7 [2], 42.4%; in the data set with MCF7 [3] it was 43.1%; in the data set with MCF7 [4], 24.8%; in the data set with MCF7 [7], 26.9%; in the data set on MCF7 [10], 4.4%. For the same compound, the results for the Activity in the data set on MCF7 [11] and with MCF7 [13] were 4.4% and 34 - 50%, respectively. The figures for the pEC50 in the data set with MCF-10A and in the data set with MCF7 [12] were 6.06 and 8.00, respectively. Further, the selectivity ratio in [5] was determined as 79; in [9], 86. The outcome in the data set with MCF7 [6] and in the data set on MCF7 [8] was Active. Further, the figures for the “Ratio CC50/EC50” value in the data set with A-375 and in the data set with HT-29 were greater than 4545 and greater than 4167, respectively.
